Source: ChEMBL document CHEMBL4673269, “Discovery of S64315, a Potent and Selective Mcl-1 Inhibitor” (J Med Chem, 2020)
Active and inactive are the calls of the source. No cut-off for these calls is given here.

Legend:
AMO1 [1] = experiment: Antitumor activity against human AMO1 xenografted in CB-17 SCID mouse assessed as tumor growth inhibition at 12.5 mg/kg, iv administered daily measured on day 10; assay type: functional; conditions: 240 h, read-out: TGI
Outline: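 Female CB-17 SCID mice, 6−7 weeks old. 5 × 10⁶ AMO-1 cells in growth medium/Matrigel 50:50 injected subcutaneously in the right flank. Randomised at about 200 mm³, n = 8 to 10 per group. Dosed iv in 20% HPbCD–25 mM HCl, daily for 5 days or weekly for 4 weeks. Calipers 2−3 times weekly; volume = length × width²/2. TGI computed from median change in volume versus control; delay judged at median volume 500 mm³.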

SUD4 = experiment: Antiproliferative activity against human SU-DHL4 assessed as reduction in cell viability incubated for 3 days by Cell Titer Blue assay; assay type: functional, cell-based; conditions: time 3.0 day
MV4-11 = experiment: Antiproliferative activity against human MV411 assessed as reduction in cell viability incubated for 3 days by Cell Titer Blue assay; assay type: functional, cell-based; conditions: time 3.0 day
MOLM-13 = experiment: Antiproliferative activity against human MOLM13 assessed as reduction in cell viability incubated for 3 days by Cell Titer Blue assay; assay type: functional, cell-based; conditions: time 3.0 day
PL21 = experiment: Antiproliferative activity against human PL21 assessed as reduction in cell viability incubated for 3 days by Cell Titer Blue assay; assay type: functional; conditions: time 3.0 day
NCI-H929 = experiment: Induction of apoptosis in human H929 cells assessed as induction of PARP cleavage incubated for 6 hrs by immunodetection analysis; assay type: functional, cell-based; conditions: dose 1-3000 nM
Outline: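 H929 cells in RPMI 1640 with 10% FBS were seeded at 2 × 10⁶ cells per 35 mm dish. After 24 h they were exposed to compound for 6 h, then lysed (Hepes pH 7.4, KCl, MgCl₂, EDTA, 1% NP40). 5 μg lysate was assayed for cleaved PARP with the MSD apoptosis panel, read as RLU. Two independent biological experiments.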

[2] = target: Induced myeloid leukemia cell differentiation protein Mcl-1 (Homo sapiens) (UniProt Q07820); experiment: Stabilization of Mcl-1 in human HCT116 cells assessed as increase in Mcl-1 protein levels incubated for 16 hrs by western blot analysis; assay type: cell-based; conditions: HCT-116, dose 0.3-10000 nM
Chain of Induced myeloid leukemia cell differentiation protein Mcl-1 (Homo sapiens) (Q07820 whole entry, the tested form may be a part): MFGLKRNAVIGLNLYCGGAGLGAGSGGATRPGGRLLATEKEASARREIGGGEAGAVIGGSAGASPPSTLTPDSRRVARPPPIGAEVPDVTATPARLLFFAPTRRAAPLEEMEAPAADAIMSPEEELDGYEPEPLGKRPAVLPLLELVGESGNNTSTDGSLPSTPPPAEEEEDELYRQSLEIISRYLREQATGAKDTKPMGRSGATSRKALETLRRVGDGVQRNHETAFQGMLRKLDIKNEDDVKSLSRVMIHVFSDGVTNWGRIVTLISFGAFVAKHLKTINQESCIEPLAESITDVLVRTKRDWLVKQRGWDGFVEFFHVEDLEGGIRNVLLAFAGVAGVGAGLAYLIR
Outline: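 HCT116 cells were seeded at 0.25×10⁶ per 35 mm dish in RPMI 1640 with 10% decomplemented FBS, 2 mM L-glutamine and 10 mM Hepes pH 7.4, at 37 °C and 5% CO₂. After 48 h they were dosed for 16 h and lysed in Hepes/KCl/MgCl₂/EDTA/1% NP40 buffer with inhibitors. Lysate (20 μg) was immunoblotted for Mcl-1, with actin as loading control.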

[3] = target: Bcl-2-like protein 1 (Homo sapiens) (UniProt Q07817); experiment: Displacement of Bax BH3 domain from FLAG-tagged Bcl-xl (unknown origin) expressed in human Hela cells at 30 to 300 nM incubated for 2 hrs by immunoprecipitation assay; assay type: cell-based; conditions: dose 30-300 nM
Chain of Bcl-2-like protein 1 (Homo sapiens) (Q07817 whole entry, the tested form may be a part): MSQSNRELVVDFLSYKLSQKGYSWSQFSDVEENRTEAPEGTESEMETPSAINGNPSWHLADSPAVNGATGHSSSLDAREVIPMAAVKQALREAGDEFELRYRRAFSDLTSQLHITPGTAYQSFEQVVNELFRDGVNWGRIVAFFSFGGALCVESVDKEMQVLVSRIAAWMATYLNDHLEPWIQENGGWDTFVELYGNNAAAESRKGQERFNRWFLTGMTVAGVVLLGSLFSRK
Outline: (§1)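 HeLa cells in DMEM with 10% FCS were transiently transfected with Flag-tagged Mcl-1, Bcl-xL or Bcl-2 vectors. 24 h later they were treated for 2 h and lysed (Hepes pH 7.5, 150 mM KCl, MgCl₂, EDTA, 0.4% Triton X100). Cleared lysates were immunoprecipitated with anti-Flag M2 beads. Inputs and IPs were immunoblotted for endogenous Bax, Bak and Flag.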

[4] = target: Apoptosis regulator Bcl-2 (Homo sapiens) (UniProt P10415); experiment: Displacement of Bax BH3 domain from FLAG-tagged Bcl-2 (unknown origin) expressed in human Hela cells at 30 to 300 nM incubated for 2 hrs by immunoprecipitation assay; assay type: cell-based; conditions: dose 30-300 nM; outline: as §1
Chain of Apoptosis regulator Bcl-2 (Homo sapiens) (P10415 whole entry, the tested form may be a part): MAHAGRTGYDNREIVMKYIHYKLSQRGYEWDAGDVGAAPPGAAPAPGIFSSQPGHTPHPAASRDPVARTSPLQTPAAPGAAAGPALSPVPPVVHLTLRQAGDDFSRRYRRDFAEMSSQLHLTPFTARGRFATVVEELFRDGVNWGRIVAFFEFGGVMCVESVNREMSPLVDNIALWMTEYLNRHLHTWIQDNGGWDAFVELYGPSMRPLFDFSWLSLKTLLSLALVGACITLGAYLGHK

[5] = target: Induced myeloid leukemia cell differentiation protein Mcl-1 (Homo sapiens) (UniProt Q07820); experiment: Displacement of Bax BH3 domain from FLAG-tagged Mcl-1 (unknown origin) expressed in human Hela cells at 30 to 300 nM incubated for 2 hrs by immunoprecipitation assay; assay type: cell-based; conditions: dose 30-300 nM; outline: as §1
[6] = Clearance in mouse at […] mg/kg, iv formulated with 20 % HPBCD in water/ […]% HCl; assay type: ADME, organism-based; conditions: in vivo
AMO1 [7] = experiment: Antitumor activity against human AMO1 cells xenografted in CB-17 SCID mouse assessed as tumor growth inhibition at […] mg/kg, iv administered for 5 consecutive days measured on day 4 relative to control; assay type: functional; conditions: 120 h, time 5 day, read-out: TGI

Activity [2]: Dose-dependent effect
Activity [3]: inactive
Activity [4]: inactive
Activity [5]: Active
clearance [6]: 5.3 mL/min/kg
SMILES: COc1ccccc1-c1nccc(COc2ccccc2C[C@@H](Oc2ncnc3sc(-c4ccc(F)cc4)c(-c4ccc(OCCN5CCN(C)CC5)c(Cl)c4C)c23)C(=O)O)n1
inhibition in vivo at 12.5 mg/kg (AMO1 [1]): 112%
Activity (SUD4): Active
Activity (MV4-11): Active
Activity (MOLM-13): Active
Activity (PL21): Active
Activity (NCI-H929): Dose-dependent effect
inhibition in vivo at […] (AMO1 [7]): 190%
